pIC50: −log10 of the molar value.
Tested on: OVCAR-3
Experiment: Cytotoxicity in human OVCAR3 cells assessed as reduction in cell viability incubated for 72 hrs by cell-titer-96 aqueous one solution cell proliferation assay
Type: functional, cell-based
Details: OVCAR-3, 72 h
Outline: (§1)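 Cells were seeded and cultured overnight at 37 °C in 5% CO2, then exposed to sample, paclitaxel (positive control) or DMSO vehicle for 72 h. Viability was read by CellTiter 96 AQueous One Solution (MTS) assay, and IC50 was calculated relative to the vehicle control.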

SMILES | pIC50
CCCC[C@H]1CCCCC[C@@H](C)c2cc(O)c(c(O)c2)[C@@H](CCCCO)CCCCC[C@@H](C)c2cc(O)c1c(O)c2 | 5.85
CCCC[C@H]1CCCCC[C@@H](C)c2cc(O)c(c(O)c2)[C@@H](CCCC)CCCCC[C@@H](C)c2cc(O)c1c(O)c2 | 5.29
C[C@@H]1CCCCC[C@H](CCCCO)c2c(O)cc(cc2O)[C@H](C)CCCCC[C@H](CCCCO)c2c(O)cc1cc2O | 5.70
C[C@H]1CCCC[C@H](CCCC(Cl)Cl)c2c(O)cc(cc2O)[C@H](OC(N)=O)[C@@H](C)CCCC[C@H](CCCC(Cl)Cl)c2c(O)cc(cc2O)[C@@H]1O | 5.38
CCCC[C@H]1CCCC[C@H](C)[C@@H](OC(C)=O)c2cc(O)c(c(O)c2)[C@@H](CCCC)CCCC[C@H](C)[C@@H](OC(C)=O)c2cc(O)c1c(O)c2 | 5.00
C[C@H]1CCCC[C@H](CCCC(Cl)Cl)c2c(O)cc(cc2O)[C@H](OC(N)=O)[C@@H](C)CCCC[C@H](CCCC(Cl)Cl)c2c(O)cc(cc2O)[C@@H]1OC(N)=O | 5.37

Tested on: MDA-MB-231
Experiment: Cytotoxicity in human MDA-MB-231 cells assessed as reduction in cell viability incubated for 72 hrs by cell-titer-96 aqueous one solution cell proliferation assay
Type: functional, cell-based
Details: MDA-MB-231, 72 h
Outline: as §1

SMILES | pIC50
CCCC[C@H]1CCCCC[C@@H](C)c2cc(O)c(c(O)c2)[C@@H](CCCCO)CCCCC[C@@H](C)c2cc(O)c1c(O)c2 | 5.85
CCCC[C@H]1CCCCC[C@@H](C)c2cc(O)c(c(O)c2)[C@@H](CCCC)CCCCC[C@@H](C)c2cc(O)c1c(O)c2 | 5.21
C[C@@H]1CCCCC[C@H](CCCCO)c2c(O)cc(cc2O)[C@H](C)CCCCC[C@H](CCCCO)c2c(O)cc1cc2O | 6.00
C[C@H]1CCCC[C@H](CCCC(Cl)Cl)c2c(O)cc(cc2O)[C@H](OC(N)=O)[C@@H](C)CCCC[C@H](CCCC(Cl)Cl)c2c(O)cc(cc2O)[C@@H]1O | 5.92
CCCC[C@H]1CCCC[C@H](C)[C@@H](OC(C)=O)c2cc(O)c(c(O)c2)[C@@H](CCCC)CCCC[C@H](C)[C@@H](OC(C)=O)c2cc(O)c1c(O)c2 | 4.89
C[C@H]1CCCC[C@H](CCCC(Cl)Cl)c2c(O)cc(cc2O)[C@H](OC(N)=O)[C@@H](C)CCCC[C@H](CCCC(Cl)Cl)c2c(O)cc(cc2O)[C@@H]1OC(N)=O | 6.00

Tested on: MDA-MB-435
Experiment: Cytotoxicity in human MDA-MB-435 cells assessed as reduction in cell viability incubated for 72 hrs by cell-titer-96 aqueous one solution cell proliferation assay
Type: functional, cell-based
Details: MDA-MB-435, 72 h
Outline: as §1

SMILES | pIC50
CCCC[C@H]1CCCCC[C@@H](C)c2cc(O)c(c(O)c2)[C@@H](CCCCO)CCCCC[C@@H](C)c2cc(O)c1c(O)c2 | 5.80
CCCC[C@H]1CCCCC[C@@H](C)c2cc(O)c(c(O)c2)[C@@H](CCCC)CCCCC[C@@H](C)c2cc(O)c1c(O)c2 | 5.01
C[C@@H]1CCCCC[C@H](CCCCO)c2c(O)cc(cc2O)[C@H](C)CCCCC[C@H](CCCCO)c2c(O)cc1cc2O | 6.05
C[C@H]1CCCC[C@H](CCCC(Cl)Cl)c2c(O)cc(cc2O)[C@H](OC(N)=O)[C@@H](C)CCCC[C@H](CCCC(Cl)Cl)c2c(O)cc(cc2O)[C@@H]1O | 5.49
CCCC[C@H]1CCCC[C@H](C)[C@@H](OC(C)=O)c2cc(O)c(c(O)c2)[C@@H](CCCC)CCCC[C@H](C)[C@@H](OC(C)=O)c2cc(O)c1c(O)c2 | 4.92
C[C@H]1CCCC[C@H](CCCC(Cl)Cl)c2c(O)cc(cc2O)[C@H](OC(N)=O)[C@@H](C)CCCC[C@H](CCCC(Cl)Cl)c2c(O)cc(cc2O)[C@@H]1OC(N)=O | 5.62
